Laboratory results as given in ChEMBL document CHEMBL1649152, “Pharmacokinetics of hydroxychloroquine and its clinical implications in chemoprophylaxis against malaria caused by Plasmodium vivax” (Antimicrob Agents Chemother, 2009).
Calls of active or inactive are those of the source. No cut-off for these calls is given here.

Tests used:
[1] = system: Homo sapiens; test: Terminal half life in healthy human assessed as bisdesethylchloroquine level at 400 mg, po administered as single dose; format: ADME, organism-based; details: in vivo
Summary of the method: (§1)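 Six healthy subjects (study Ia), fasted from 10 h before to 4 h after the oral dose; serial plasma sampled up to 314 h. Plasma extracted with diethyl ether, then reversed-phase HPLC on a C18 column with fluorescence detection (ex 320/em 370 nm). Noncompartmental analysis: Cmax and Tmax observed; terminal t1/2 = ln2/λz; AUC by linear-log trapezoidal, AUCinf extrapolated.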

[2] = system: Homo sapiens; test: Cmax in healthy human plasma assessed as desethylchloroquine level at 400 mg, po administered as single dose; format: ADME, organism-based; set-up: dose 400 mg, route oral; details: in vivo; summary of the method: as §1
[3] = Tmax in healthy human at 400 mg, po administered as single dose; format: ADME, organism-based; details: in vivo; summary of the method: as §1
[4] = system: Homo sapiens; test: Terminal half life in healthy human assessed as desethylchloroquine level at 400 mg, po administered as single dose; format: ADME, organism-based; details: in vivo; summary of the method: as §1
[5] = system: Homo sapiens; test: AUC (infinity) in healthy human assessed as desethylchloroquine level at 400 mg, po administered as single dose; format: ADME, organism-based, Plasma; set-up: dose 400 mg, route oral, time infinity; details: in vivo; summary of the method: as §1
[6] = Cmax in healthy human plasma at 400 mg, po administered as single dose; format: ADME, organism-based; set-up: dose 400 mg, route oral; summary of the method: as §1
[7] = Terminal half life in healthy human at 400 mg, po administered as single dose; format: ADME, organism-based; details: in vivo, read-out: beta t1/2 (converted); summary of the method: as §1
[8] = system: Homo sapiens; test: AUC (last) in healthy human assessed as bisdesethylchloroquine level at 400 mg, po administered as single dose; format: ADME, organism-based, Plasma; set-up: dose 400 mg, route oral, time 0 - last; details: in vivo; summary of the method: as §1
[9] = Apparent oral clearance in healthy human at 400 mg, po administered as single dose; format: ADME, organism-based; details: in vivo
[10] = Apparent peripheral distribution volume in healthy human at 400 mg, po administered as single dose; format: ADME, organism-based; details: in vivo, read-out: Vz/F
[11] = system: Homo sapiens; test: Cmax in healthy human plasma assessed as bisdesethylchloroquine level at 400 mg, po administered as single dose; format: ADME, organism-based; set-up: dose 400 mg, route oral; details: in vivo; summary of the method: as §1
[12] = system: Homo sapiens; test: AUC (infinity) in healthy human assessed as bisdesethylchloroquine level at 400 mg, po administered as single dose; format: ADME, organism-based, Plasma; set-up: dose 400 mg, time infinity, route oral; details: in vivo; summary of the method: as §1
[13] = system: Homo sapiens; test: Ratio of AUC for desethylchloroquine level to AUC for compound in healthy human at 400 mg, po administered as single dose; format: ADME, organism-based; details: in vivo
Summary of the method: (§2)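 Six healthy volunteers in study Ia, fasted from 10 h before to 4 h after dosing, sampled serially up to 314 h. Plasma was stored at –70°C, ether-extracted from ammonia-alkalinised plasma with an internal standard, and assayed by C18 RP-HPLC with fluorescence (ex 320/em 370 nm). Calibration was 10–2,000 ng/ml for parent and 5–200 ng/ml for DCQ/BDCQ. Metabolite and parent AUCs came from noncompartmental linear-log trapezoidal analysis with λz extrapolation to infinity.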

[14] = system: Plasmodium vivax; test: Antimalarial activity against Plasmodium vivax infected in patient assessed as prophylaxis at 400 mg, po once a week
[15] = AUC (last) in healthy human at 400 mg, po administered as single dose; format: ADME, organism-based; set-up: dose 400 mg, time 0 - last, route oral; details: plasma; summary of the method: as §1
[16] = system: Homo sapiens; test: Tmax in healthy human assessed as bisdesethylchloroquine level at 400 mg, po administered as single dose; format: ADME, organism-based; details: in vivo; summary of the method: as §1
[17] = system: Homo sapiens; test: AUC (last) in healthy human assessed as desethylchloroquine level at 400 mg, po administered as single dose; format: ADME, organism-based, Plasma; set-up: dose 400 mg, time 0 - last, route oral; details: in vivo; summary of the method: as §1
[18] = system: Homo sapiens; test: Ratio of AUC for bisdesethylchloroquine level to AUC for compound in healthy human at 400 mg, po administered as single dose; format: ADME, organism-based; details: in vivo; summary of the method: as §2
[19] = system: Homo sapiens; test: Tmax in healthy human assessed as desethylchloroquine level at 400 mg, po administered as single dose; format: ADME, organism-based; details: in vivo; summary of the method: as §1
[20] = AUC (infinity) in healthy human at 400 mg, po administered as single dose; format: ADME, organism-based; set-up: dose 400 mg, time infinity, route oral; details: plasma; summary of the method: as §1

- beta t1/2 [1]: 241 h
- Cmax [2]: 60 nM
- Tmax [3]: 2.4 h
- beta t1/2 [4]: 549.9 h
- AUC [5]: 37.7 µM·h
- Cmax [6]: 1220 nM
- half-life [7]: 172 h
- AUC [8]: 34 µM·h
- CL/F [9]: 200 mL/min
- Vd/F [10]: 2850 L
- Cmax [11]: 360 nM
- AUC [12]: 53.6 µM·h
- Ratio [13]: 0.39
- AUC(0-t) [15]: 75.4 µM·h
- Tmax [16]: 72.8 h
- AUC [17]: 12.2 µM·h
- Ratio [18]: 0.63
- Tmax [19]: 6.1 h
- AUC(0-inf) [20]: 102 µM·h
SMILES: CCN(CCO)CCCC(C)Nc1ccnc2cc(Cl)ccc12 (stereo not given) [HYDROXYCHLOROQUINE]
- Activity [14]: inactive
